Data taken from ChEMBL document CHEMBL1150430, “Flavonoids for controlling starch digestion: structural requirements for inhibiting human alpha-amylase” (J Med Chem, 2008).
pIC50: −log10 of the molar value.

Legend:
[1] = molecular target: T1, Alpha-amylase 1A (Homo sapiens) (UniProt P0DUB6); assay: (§1) Inhibition of human salivary alpha-amylase; conditions: concentration not given here
T1 sequence (whole entry): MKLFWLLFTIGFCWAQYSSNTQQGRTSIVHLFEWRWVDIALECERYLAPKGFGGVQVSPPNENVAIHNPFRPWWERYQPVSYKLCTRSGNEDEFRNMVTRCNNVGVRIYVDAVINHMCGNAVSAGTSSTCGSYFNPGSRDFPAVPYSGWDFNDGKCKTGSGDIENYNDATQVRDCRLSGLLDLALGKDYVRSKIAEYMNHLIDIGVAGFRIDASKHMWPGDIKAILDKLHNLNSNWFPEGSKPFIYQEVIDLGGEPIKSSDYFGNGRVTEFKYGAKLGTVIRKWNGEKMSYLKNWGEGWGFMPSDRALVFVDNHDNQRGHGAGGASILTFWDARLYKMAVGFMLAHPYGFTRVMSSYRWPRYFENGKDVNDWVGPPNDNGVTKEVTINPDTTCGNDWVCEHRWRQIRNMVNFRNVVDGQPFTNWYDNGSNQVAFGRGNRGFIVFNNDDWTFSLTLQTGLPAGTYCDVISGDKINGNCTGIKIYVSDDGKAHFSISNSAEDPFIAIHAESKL
How it was run: (§2)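 Human salivary α-amylase (type IX-A), diluted in water on the day of use, preincubated 30 min with test compound in 50 mM NaH2PO4/50 mM NaCl/0.5 mM CaCl2/0.1% BSA, pH 6.0 (DMSO stocks). Reducing sugar by Nelson-Somogyi, A540; IC50 and maximum % inhibition.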

[2] = molecular target: T2, Alpha-amylase 1A (Homo sapiens, UniProt P0DUB6); assay: as §1; how it was run: as §2
T2 sequence (P0DUB6 whole entry): T1 sequence (whole entry)

**Q.** How did the inhibition [1] turn out when `O=c1c(O)c(-c2ccc(O)cc2)oc2cc(O)cc(O)c12` was run?
**A.** 34.5%

**Q.** Which inhibition [1] does the source give for `O=c1c(O)c(-c2ccc(O)c(O)c2)oc2cc(O)c(O)c(O)c12` [QUERCETAGETIN] here?
**A.** 97.6%

**Q.** What about the pIC50 [2] of the same compound?
**A.** 4.99

**Q.** With `O=C1C[C@@H](c2ccc(O)cc2)Oc2cc(O)cc(O)c21` as the compound, how does the inhibition [1] read?
**A.** 26.8%

**Q.** With `COc1cc(-c2oc3cc(O)cc(O)c3c(=O)c2O)ccc1O` as the compound, how does the inhibition [1] read?
**A.** 35.4%

**Q.** For `O=c1c(-c2ccc(O)cc2)coc2cc(O)cc(O)c12`, which inhibition [1] is on record?
**A.** 25.1%

**Q.** Which inhibition [1] does the source give for `COc1ccc(-c2cc(=O)c3c(O)cc(O)cc3o2)cc1` here?
**A.** 14.1%

**Q.** Which inhibition [1] does the source give for `COc1ccc(-c2cc(=O)c3c(O)cc(O)cc3o2)cc1O` here?
**A.** 19.2%

**Q.** For `COc1cc(O)c2c(=O)c(O)c(-c3ccc(O)c(O)c3)oc2c1`, which inhibition [1] is on record?
**A.** 8.1%

**Q.** Which inhibition [1] does the source give for `Oc1cc(O)c2c(c1)O[C@H](c1ccc(O)c(O)c1)[C@@H](O)C2` here?
**A.** 13.1%

**Q.** How did the inhibition [1] turn out when `COc1cc(O)c2c(=O)cc(-c3ccc(O)cc3)oc2c1` was run?
**A.** 17.5%

**Q.** Which results are given for `O=c1c(O)c(-c2ccc(O)c(O)c2)oc2cc(O)ccc12` [FISETIN]?
**A.** inhibition [1]: 85.6%; pIC50 [2]: 4.71

**Q.** Which results are given for `O=c1cc(-c2ccc(O)c(O)c2)oc2cc(O)cc(O)c12` [LUTEOLIN]?
**A.** inhibition [1]: 88.8%; pIC50 [2]: 4.74

**Q.** Which results are given for `O=c1c(O)c(-c2cc(O)c(O)c(O)c2)oc2cc(O)cc(O)c12` [MYRICETIN]?
**A.** inhibition [1]: 79%; pIC50 [2]: 4.52

**Q.** Which inhibition [1] does the source give for `O=c1cc(-c2ccc(O)cc2)oc2cc(O)c(O)c(O)c12` [SCUTELLAREIN] here?
**A.** 98.4%

**Q.** What about the pIC50 [2] of the same compound?
**A.** 5.02

**Q.** `O=c1c(-c2ccc(O)cc2)coc2cc(O)ccc12` was tested. Which inhibition [1] did it give?
**A.** 23.3%

**Q.** For `Oc1cc(O)c2c(c1)O[C@H](c1ccc(O)c(O)c1)[C@H](O)C2`, which inhibition [1] is on record?
**A.** 10.3%

**Q.** How did the inhibition [1] turn out when `C[C@H]1O[C@H](O[C@H]2[C@H](O)[C@@H](O)[C@@H](O[C@H]3[C@H](O)[C@@H](O)[C@H](O)O[C@@H]3CO)O[C@@H]2CO)[C@H](O)[C@@H](O)[C@@H]1N[C@H]1C=C(CO)[C@@H](O)[C@H](O)[C@H]1O` was run?
**A.** 99.2%

**Q.** Which inhibition [1] does the source give for `COc1ccc([C@@H]2CC(=O)c3c(O)cc(O)cc3O2)cc1O` here?
**A.** 39.8%

**Q.** Which inhibition [1] does the source give for `O=c1c(O)c(-c2ccc(O)c(O)c2)oc2cc(O)cc(O)c12` [QUERCETIN] here?
**A.** 82.1%

**Q.** And the pIC50 [2]?
**A.** 4.67
